This is a sample that favours compounds with a hit; in the whole collection about 4.3% have one here.
GalR3 antagonist: blocks the human galanin receptor 3; 0.44% of 360,000 active; HEK293 GalR3-CNG cAMP membrane potential fluorescence; galR3 body fused to GalR1 C-terminus; inhibition, % at 3 µM;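 active means inhibition above the screen-wide average plus 3 SD, cut at about 13% in these data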;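 further: forskolin and galanin both at EC90 stimulate the cells; cAMP rise reported by CNG channel membrane potential dye signal; 0% = forskolin plus galanin with DMSO and 100% = forskolin alone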
Target sequence (O60755 1-299 limits assumed): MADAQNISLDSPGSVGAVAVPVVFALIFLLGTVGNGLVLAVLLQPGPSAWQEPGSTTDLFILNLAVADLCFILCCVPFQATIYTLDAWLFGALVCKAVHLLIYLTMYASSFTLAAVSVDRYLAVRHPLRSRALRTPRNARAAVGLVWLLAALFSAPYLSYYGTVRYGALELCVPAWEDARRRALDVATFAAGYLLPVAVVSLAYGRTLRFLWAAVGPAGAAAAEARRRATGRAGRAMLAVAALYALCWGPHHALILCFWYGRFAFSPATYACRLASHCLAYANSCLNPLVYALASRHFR
OX1R antag-1: antagonists of human orexin 1 receptor (OX1R) | O43613 | OX1R-expressing cells, FRET antagonist read-out | inhibition, % at 6.6 µM | 1.8% of 330,000 active; in the data active means inhibition mostly above about 38%, no sharp cut-off; inactive means mostly below about 40%;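 further: 0% = agonist challenge alone and 100% = reference antagonist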
Target sequence (O43613 whole entry, looked up): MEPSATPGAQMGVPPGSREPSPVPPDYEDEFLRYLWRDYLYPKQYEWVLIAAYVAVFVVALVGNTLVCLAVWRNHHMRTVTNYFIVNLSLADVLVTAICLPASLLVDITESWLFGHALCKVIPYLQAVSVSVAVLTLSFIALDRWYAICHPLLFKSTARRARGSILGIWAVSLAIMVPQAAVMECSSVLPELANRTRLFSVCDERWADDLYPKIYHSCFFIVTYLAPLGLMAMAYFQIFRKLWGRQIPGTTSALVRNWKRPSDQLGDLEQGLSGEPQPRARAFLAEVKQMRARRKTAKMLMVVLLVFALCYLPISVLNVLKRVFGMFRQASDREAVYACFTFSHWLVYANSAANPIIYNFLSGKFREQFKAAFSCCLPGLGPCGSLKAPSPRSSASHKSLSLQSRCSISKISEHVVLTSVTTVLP
TAAR1 antagonist: human TAAR1 antagonism | CHO RD-HGA16 TAAR1, Fluo-8 calcium fluorescence, antagonist | inhibition, % at 3 µM | 1.5% of 360,000 active | AID 624466;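 active means inhibition above a per-plate cutoff, the mean inhibition of test compounds on that plate plus 3 SD, cut at about 49% in these data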;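 further: 0% = DMSO plus EC80 beta-PEA response and 100% = DMSO alone without agonist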
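Test system – hTAAR1-expressing CHO RD-HGA16 cells, Gα16-coupled · Also added – β-PEA at EC80 concentration, post-compound challenge · Compound – 3 µM, single point · Incubation – dye loading 75 min at 37 °C, then 30 min room temperature · Measured by – Fluo-8 intracellular calcium dye fluorescence, real-time kinetic reads · Benchmarks – vehicle and agonist controls · Replicates – singlicate, one well per test compound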
CHO parental Ca: signal in parental CHO cells, OX1R antagonist counter-screen | parental CHO-K1, ATP-induced calcium, Fluo-8 fluorescence | inhibition, % at 5.6 µM | 0.63% of 330,000 active | AID 463079;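 active means inhibition above that plate's mean sample inhibition plus 3 SD, cut at about 26% in these data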;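 further: 0% = ATP-challenged DMSO wells and 100% = DMSO wells without ATP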
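material = parental CHO cells | also added = ATP as calcium-mobilizing challenge | dosing = single point at 5.6 µM | detection = intracellular calcium via Fluo-8 no-wash fluorescent dye | read-out = % inhibition | benchmarks = low control ATP plus DMSO, high control DMSO only | repeats = one well per compound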
TAAR1 agonist: human TAAR1 agonism. CHO RD-HGA16 TAAR1, Fluo-8 calcium fluorescence; vehicle wells 0%, saturating PEA agonist 100%. Q96RJ0. AID 624467. activation, % at 3 µM. 0.99% of 360,000 active;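 active means activation above the mean activation of all test compounds in the run plus 3 SD, cut at about 38% in these data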
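Benchmarks: low control DMSO, high control PEA (EC100); System: CHO RD-HGA16 cells carrying human TAAR1 plus Gα16; Detection: Fluo-8 fluorescence, 5 s baseline then 140 s kinetic read; Schedule: 17-24 h plating, Fluo-8 75 min 37 °C, 30 min RT; Read-out basis: % activation from peak over basal fluorescence ratio, DMSO-to-PEA scaled.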
OX1R antag-2: blocks the human orexin 1 receptor; O43613; CHO/OX1R cells, Fluo-8 calcium fluorescence, orexin A; inhibition, % at 5 µM; 0.43% of 330,000 active; AID 434989;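 active means inhibition above its plate's threshold, mean inhibition of all tested compounds on the plate plus 3 SD, cut at about 37% in these data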;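 further: 0% = orexin A challenge wells and 100% = SB-334867-A antagonist wells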
nonsel antag count: nonselective antagonist in TAAR1 antagonist counter-screen. counterscreen cell line, calcium fluorescence, antagonist mode. inhibition, % at 3 µM. shares compounds with TAAR1 antagonist. 77% of 2,400 active; in the data active means inhibition above about 22%;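 further: CHO-Ga16 host cells stimulated with ATP at an EC80 level; 0% = agonist EC80 plus vehicle and 100% = vehicle without agonist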
TAAR1 antag conf: human TAAR1 antagonism, confirmed | 40% of 2,400 active | inhibition, % at 3 µM | TAAR1-expressing cells, fluorescence antagonist read-out | shares compounds with TAAR1 antagonist | AID 651785; in the data active means inhibition above about 49%;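 further: CHO-Ga16 host cells challenged with agonist PEA near its EC80; 0% = agonist at EC80 plus vehicle and 100% = vehicle with no agonist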
Ga16 ag counter: counter-screen for TAAR1 antagonists: nonselective Ga16 agonists; activation, % at 3 µM; 18% of 2,400 active; Ga16-expressing cells, calcium fluorescence, agonist counterscreen; AID 651953; shares compounds with TAAR1 antagonist; in the data active means activation above about 12%;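 further: 0% = vehicle wells and 100% = saturating stimulus response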
TAAR1 ag count: activates human TAAR1 in antagonist counter-screen; shares compounds with TAAR1 antagonist; hTAAR1 cell line, fluorescence activation, agonist mode; activation, % at 3 µM; 2% of 2,400 active; AID 651955; in the data active means activation above about 37%;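 further: CHO cells stably expressing TAAR1 with calcium dye readout; 0% = DMSO vehicle and 100% = full agonist response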
* hit, by the source's call; . = no result shown.

SMILES	GalR3 antagonist	OX1R antag-1	TAAR1 antagonist	CHO parental Ca	TAAR1 agonist	OX1R antag-2	nonsel antag count	TAAR1 antag conf	Ga16 ag counter	TAAR1 ag count
Cc1cccc(N2CCN(C(=O)CCn3c(=O)[nH]c4ccsc4c3=O)CC2C)c1 (configuration not stated)	-10	10	60*	-25	12	-14	23*	45	8	8
COc1ccc(-c2nc(SCC(=O)Nc3nccs3)c(-c3ccc(Cl)cc3)[nH]2)cc1	.	30	68*	17	7	4	45*	59*	8	3
COC(=O)c1cccc(Nc2nc(-c3cccnc3)nc3ccccc23)c1	-7	20	67*	-28	17	-21	27*	39	5	5
Cc1ccccc1OCc1nnc(SCC(=O)Nc2ccc3c(c2)oc2ccccc23)n1C	-1	-4	4	-9	8	-30	.	.	.	.
NC(=S)N/N=C/c1cccc(O)c1O	-2	14	16	-4	4	-7	.	.	.	.
Cn1c(/C=C(\C#N)C(N)=S)ccc1-c1ccc(Br)cc1	-6	.	67*	.	10	.	25*	39	6	15
O=C(CSc1nnc(Cc2cccs2)n1C1CCCCC1)N1CCCc2ccccc21	-4	34	64*	-8	24	-8	36*	54*	10	11
CCN(c1ccccc1)S(=O)(=O)c1ccc(Cl)c(C(=O)N2CCCC2)c1	1	17	-5	-11	1	-16	.	.	.	.
COc1cc(NC(=O)CN2CCN(S(=O)(=O)/C=C/c3ccccc3)CC2)cc(OC)c1OC	-1	4	8	-25	3	-33	.	.	.	.
Cc1cc2c3c([nH]c2cc1S(=O)(=O)N1CCC2(CC1)OCCO2)CC(C)(C)CC3=O	4	0	2	-24	1	-16	.	.	.	.
O=C1[C@H]2CCC=C[C@H]2[C@H](c2cccc(Br)c2)N1Cc1ccccc1	.	18	.	-22	.	18	.	.	.	.
Cc1ccccc1NC(=O)C1CCCN(S(=O)(=O)c2cccc3cccnc23)C1 (configuration not stated)	1	18	54*	-20	13	-26	20	39	7	7
Cc1ccc(NS(=O)(=O)c2cccc(C(=O)N(C)Cc3cccs3)c2)cc1	-5	10	16	-13	3	-17	.	.	.	.
COCc1ccc(-c2c(-c3cc(OC)cc(OC)c3)oc(=O)c3cc(OC)c(OC)cc23)cc1	-7	7	38	-18	3	-32	.	.	.	.
COC(=O)[C@]1(C)N[C@H](CN(C)C(=O)c2ccc(F)cc2)[C@@H]2C(=O)N(C)C(=O)[C@@H]21	-4	-1	-2	5	2	6	.	.	.	.
COc1ccc(C2CC(=O)C(c3ccccc3)=CN2Cc2ccccc2)cc1 (configuration not stated)	-7	.	58*	.	2	.	28*	48	3	9
CCOc1ccc(NC(=O)CN(C)C(=O)C2CC(=O)N(CCc3ccc(OC)c(OC)c3)C2)cc1OCC (configuration not stated)	-1	.	100*	.	-2	.	-3	-4	8	11
O=C(CSc1nnc(Cc2cccs2)n1CCc1ccccc1)N1CCCc2ccccc21	-5	11	57*	-8	19	13	22*	58*	11	12
COc1ccc2c(c1O)Cc1ccccc1C2=O	.	11	.	-10	.	-19	.	.	.	.
CCCC(C)C(=O)NC1CCCCN(C)C1=O (configuration not stated)	-9	.	-1	.	1	.	.	.	.	.
COc1ccc(-c2cc(C(=O)NNC(=O)c3csc(N4CCOCC4)n3)c3ccccc3n2)cc1	6	13	61*	-21	9	-17	30*	45	6	5
COc1ccc(N(Cc2cc3ccccc3[nH]c2=O)S(=O)(=O)c2ccc(C)cc2)cc1	3	9	55*	-16	1	-29	21	36	8	9
COc1cc(/C=N/Nc2nc(-c3ccc(S(=O)(=O)N(C)C)cc3)cs2)ccc1O	-4	8	69*	14	17	6	30*	43	11	13
COc1ccccc1CCn1cnc(-c2cccc(Cl)c2)c1CC(C)C	-7	.	51*	.	14	.	33*	52*	9	38*
CCNC(=O)c1cc2c(c(-c3cccc(-c4cncnc4)c3)n1)[C@@H](CCO)N(C(C)=O)C2	-4	.	-23	.	2	.	.	.	.	.
SMILES	GalR3 antagonist	OX1R antag-1	TAAR1 antagonist	CHO parental Ca	TAAR1 agonist	OX1R antag-2	nonsel antag count	TAAR1 antag conf	Ga16 ag counter	TAAR1 ag count
CCOC(=O)C1=C(COC(=O)/C=C/c2cccc(OC)c2OC)NC(=O)NC1C (configuration not stated)	-1	31	73*	-18	19	-21	25*	52*	12*	20
O=C(Nc1ccc2c(c1)C(=O)OC2)c1ccc(Cl)cc1	-7	4	-16	-7	1	-4	.	.	.	.
c1ccc(CCc2ccccc2-c2nc(-c3ccccn3)no2)cc1	6	14	51*	-20	19	-19	12	31	9	16
CCOC(=O)C1CCCN(C(=O)COC(=O)c2cccs2)C1 (configuration not stated)	-4	7	-35	-9	2	-14	.	.	.	.
CC(CNc1ccc(Cl)cc1)(CNc1ccc(Cl)cc1)[N+](=O)[O-]	-1	.	31	.	1	.	.	.	.	.
Cc1ccc(-c2[nH]ncc2/C=N/n2c(C)nc3ccccc3c2=O)cc1	-6	4	50*	-29	11	-25	23*	40	7	8
O=C(Nc1cccc(S(=O)(=O)N2CCCCCC2)c1)c1ccc(Cl)nc1	-4	12	54*	-13	9	-23	27*	37	8	7
COc1ccccc1NC(=O)Nc1nc(CC(=O)N2CCN(c3ccccc3OC)CC2)cs1	-4	6	69*	-8	21	-26	35*	54*	11	8

Screens: PubChem, The Scripps Research Institute Molecular Screening Center
